Screening results as filed in PubChem BioAssay.
OX1R antag-1: OX1R (HCRTR1) antagonists, primary screen, fluorescence, CHO/OX1R cells, Fluo-8 calcium, orexin A; inhibition, % at 5 µM; Fluo-8 calcium fluorescence; 330,000 tested, 0.43% active; Orexin/Hypocretin receptor type 1 (Homo sapiens), O43613; AID 434989, 2010;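 active means inhibition above its plate's threshold, mean inhibition of all tested compounds on the plate plus 3 SD, cut at about 37% in these data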;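 further: 0% = orexin A challenge wells and 100% = SB-334867-A antagonist wells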
TAAR1 agonist: human TAAR1 agonists, primary screen, Fluo-8 calcium fluorescence, CHO RD-HGA16 cells | Trace amine-associated receptor 1 (Homo sapiens), Q96RJ0 | vehicle wells 0%, saturating PEA agonist 100% | activation, % at 3 µM | 360,000 tested, 0.99% active;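 active means activation above the mean activation of all test compounds in the run plus 3 SD, cut at about 38% in these data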
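Assay system – CHO-derived RD-HGA16 cells with stable Gα16 and human TAAR1 · Compound dosing – one-point dosing at 3 µM (nominal) · Incubation – 17-24 h seeding, 75 min 37 °C dye, 30 min RT · Measured by – kinetic Fluo-8 calcium fluorescence · Control set – DMSO vehicle as 0%, PEA at EC100 as 100% · Repeats – single well for each compound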
CHO parental Ca: ATP-evoked calcium signal inhibitors, parental CHO, primary screen, counter-screen for OX1R antagonist project, cell-based, fluorescence, Fluo-8 calcium dye | parental CHO-K1, ATP-induced calcium, Fluo-8 fluorescence | inhibition, % at 5.6 µM | 330,000 tested, 0.63% active | AID 463079, 2010;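 active means inhibition above that plate's mean sample inhibition plus 3 SD, cut at about 26% in these data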;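 further: 0% = ATP-challenged DMSO wells and 100% = DMSO wells without ATP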
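Test system: untransfected parental CHO cell line; also added: ATP stimulus; dosing: 5.6 µM, single dose; signal: calcium-sensitive Fluo-8 fluorescence; measure: percent inhibition of ATP-evoked calcium rise, normalized to controls; benchmarks: low control ATP plus DMSO, high control DMSO only; replication: one well per compound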
OX1R antag-2: antagonists of human orexin 1 receptor (OX1R). Orexin/Hypocretin receptor type 1 (Homo sapiens), O43613. OX1R-expressing cells, FRET antagonist read-out. inhibition, % at 6.6 µM. 330,000 tested, 1.8% active. AID 485270, 2010; in the data active means inhibition mostly above about 38%, no sharp cut-off; inactive means mostly below about 40%;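 further: 0% = agonist challenge alone and 100% = reference antagonist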
TAAR1 antag: human TAAR1 antagonists, primary screen, Fluo-8 calcium fluorescence, CHO RD-HGA16 cells | Trace amine-associated receptor 1 (Homo sapiens), Q96RJ0 | antagonist | inhibition, % at 3 µM | 360,000 tested, 1.5% active | AID 624466, 2012;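 active means inhibition above a per-plate cutoff, the mean inhibition of test compounds on that plate plus 3 SD, cut at about 49% in these data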;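 further: 0% = DMSO plus EC80 beta-PEA response and 100% = DMSO alone without agonist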
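Test system – hTAAR1-expressing CHO RD-HGA16 cells, Gα16-coupled · Also added – β-PEA at EC80 concentration, post-compound challenge · Compound – 3 µM, single point · Incubation – dye loading 75 min at 37 °C, then 30 min room temperature · Measured by – Fluo-8 intracellular calcium dye fluorescence, real-time kinetic reads · Benchmarks – vehicle and agonist controls · Replicates – singlicate, one well per test compound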
NTR1 agonist: agonists of human NTR1, primary screen, imaging, U2OS cells, beta-arrestin-GFP, high content; NTR1-U2OS beta-arrestin-GFP spot imaging, agonist mode; activation, % at 20 µM; 330,000 tested, 0.17% active; AID 493036, 2011;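 active means activation at or above 40% of the spot to cytoplasm intensity ratio, with at least 20 cells analyzed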;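 further: 0% = DMSO without peptide and 100% = 100 nM NTR1 peptide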
Target sequence (P30989 whole entry, looked up): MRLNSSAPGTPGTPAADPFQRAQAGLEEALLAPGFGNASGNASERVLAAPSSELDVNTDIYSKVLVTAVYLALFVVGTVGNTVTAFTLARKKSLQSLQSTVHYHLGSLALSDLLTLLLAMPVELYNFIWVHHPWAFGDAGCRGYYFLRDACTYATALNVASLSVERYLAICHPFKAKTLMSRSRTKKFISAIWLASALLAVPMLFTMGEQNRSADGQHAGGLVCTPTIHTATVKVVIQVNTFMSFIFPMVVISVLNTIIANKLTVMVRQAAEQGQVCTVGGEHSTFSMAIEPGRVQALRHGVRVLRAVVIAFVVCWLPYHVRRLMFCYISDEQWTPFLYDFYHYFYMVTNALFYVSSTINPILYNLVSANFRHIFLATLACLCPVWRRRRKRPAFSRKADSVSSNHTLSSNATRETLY
OX1R HTRF conf: OX1R (HCRTR1) antagonists, confirmation, cell-based, HTRF | shares compounds with OX1R antag-2 | OX1R-expressing cells, HTRF antagonist assay | inhibition, % at 6.6 µM | 1,800 tested, 49% active; in the data active means inhibition above about 55%;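 further: CHO cells expressing OX1R stimulated with orexin A at about EC80; 0% = agonist challenge alone and 100% = reference antagonist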
CHO-K1 HTRF cnt: signal inhibition in parental CHO-K1 cells, counter-screen for OX1R antagonist project, cell-based, HTRF. shares compounds with OX1R antag-2. HTRF counterscreen. inhibition, % at 6.6 µM. 1,800 tested, 48% active; in the data active means inhibition above about 17%;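 further: 0% = agonist challenge with vehicle and 100% = vehicle alone without agonist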
The depositor's hits bear a star; nt = no result given. Sampled rows, rich in hits. Any-hit rate of the full collection: about 4%.

SMILES	OX1R antag-1	TAAR1 agonist	CHO parental Ca	OX1R antag-2	TAAR1 antag	NTR1 agonist	OX1R HTRF conf	CHO-K1 HTRF cnt
CCCCCCCNC(=O)C1(CC2CC(c3ccc(Cl)cc3)=NO2)CCN(C(=O)OC(C)(C)C)CC1 (stereo not drawn)	-36	-2	-19	8	3	0	nt	nt
C=CCNc1nnc(Sc2ncccc2[N+](=O)[O-])s1	-27	6	-9	91*	-15	1	28	33*
O=C(Nc1c[nH]c(=O)[nH]c1=O)c1ccc([N+](=O)[O-])cc1	-6	3	-5	138*	-8	2	49	72*
COC(=O)c1cc2c(ccn2-c2ccc(F)cc2)n1Cc1cccc(OC)c1	-58	8	-18	7	-26	10	nt	nt
COc1ccccc1C(=O)Oc1ccc2ccc(=O)oc2c1	-19	0	-12	14	-7	2	nt	nt
CSCCC(NC(=O)COc1ccccc1)C(=O)N(C)CC(=O)Nc1ccc(Cl)cc1 (stereo not drawn)	-28	6	-18	0	-5	2	nt	nt
CN1CCCCC(NC(=O)CCCl)C1=O (stereo not drawn)	nt	0	nt	nt	-14	nt	nt	nt
CC(=O)NCCNC(=O)c1ccc2c(c1)S(=O)(=O)c1ccccc1C2=O	-32	4	-11	86*	6	-1	54	85*
Cc1cc(C(=O)CSc2nnc(N)s2)c(C)n1Cc1cccs1	-12	6	-7	25	-12	2	nt	nt
CC(=O)NCCNc1ccc([N+](=O)[O-])cn1	-11	4	-8	35	-13	0	nt	nt
COc1cc(C(=O)O)nc2ccc([N+](=O)[O-])cc12	-11	6	-12	88*	0	-1	60*	98*
O=C(CN1CCN(c2ccc(O)cc2)CC1)Nc1cc([N+](=O)[O-])ccc1Cl	8	6	-7	79*	10	1	32	47*
CC(C)(C)S(=O)(=O)N1C[C@H]2CC(=O)C(CCO)=C2[C@@H]1CCO	nt	0	nt	nt	4	nt	nt	nt
COc1ccc(-n2nc([N+](=O)[O-])c(=NCc3cccnc3)n2O)cc1	-3	0	-9	123*	-8	1	61*	78*
COc1ccc(N(CC(=O)NCC2CCCO2)C(=O)CCC(=O)Nc2cc(C)on2)cc1OC (stereo not drawn)	3	1	-4	5	-3	-2	nt	nt
CCCS(=O)(=O)N1CCN(c2cc3c(cc2[N+](=O)[O-])n(C)c(=O)n3C)CC1	-5	8	2	78*	11	1	33	49*
Cc1ncc([N+](=O)[O-])n1CC(=O)Nc1ccc(F)cc1F	-8	-1	-1	0	2	1	nt	nt
O=C(Cc1ccccc1)Nc1ccccc1Sc1ccccc1	-51	10	7	7	22	8	nt	nt
COCC(=O)N1CCC(Oc2ccc(C(=O)NC(C)c3nccs3)cc2)CC1 (stereo not drawn)	-1	1	0	35	-22	0	nt	nt
Cc1cc(=O)n(C)c(=O)n1CCCCOc1ccc([N+](=O)[O-])cc1	8	3	0	104*	12	1	25	16
O=[N+]([O-])c1ccc(NCCCN2CCOCC2)c([N+](=O)[O-])c1	-13	2	9	171*	0	0	46	72*
O=C1C(Cl)=C(N2CCC(C(=O)O)CC2)C(=O)c2ccccc21	-7	nt	-15	101*	nt	4	52	64*
Clc1ccccc1C1CC(c2ccccc2)Nc2ncnn21 (stereo not drawn)	-16	4	-7	79*	2	0	22	1
CCCCCCCCN1C(=O)[C@@H](CC(=O)NCC23CC4CC(CC(C4)C2)C3)C[C@@]2(C(=O)OC)C1=C[C@H](C(C)(C)C)O[C@@H]2C	nt	1	nt	nt	-1	nt	nt	nt
Nc1c(Cl)ncnc1N/N=C/c1cccnc1	-11	1	0	84*	-21	0	24	31*
SMILES	OX1R antag-1	TAAR1 agonist	CHO parental Ca	OX1R antag-2	TAAR1 antag	NTR1 agonist	OX1R HTRF conf	CHO-K1 HTRF cnt
O=C(C[C@@H]1C/C=C\CCCC(=O)OC[C@@H]2CCCN2C1=O)N[C@H](CO)Cc1ccccc1	0	15	5	2	8	4	nt	nt
Cc1cc(C)n(CC(=O)NNC(=O)c2ccc(NC(=O)CC#N)cc2)n1	-11	15	0	10	-4	-1	nt	nt
O=C(O)COc1ccccc1/C=C1\SC(=S)N(/N=C/c2ccccc2O)C1=O	-1	5	6	98*	-12	2	70*	46*
C[C@H]1CN([C@@H](C)CO)C(=O)c2cccc(NC(=O)C3CC3)c2O[C@H]1CN(C)C(=O)Nc1ccc2c(c1)OCO2	2	4	-6	8	-5	-3	nt	nt
NC(=O)[C@@H]1CCCN1C(=O)[C@H]1O[C@@H](n2ccc(N)nc2=O)[C@H](O)[C@@H]1O	nt	2	nt	nt	5	nt	nt	nt
Cc1ccc(NC(=O)c2cc3ccccc3oc2=N)cc1	8	0	5	-1	-17	3	nt	nt
O=C(Nc1ccc2ccccc2c1)c1cnccn1	14	4	-13	2	2	-1	nt	nt
Cc1nc2c(ccc3nc(NC(=O)Cc4ccccc4)sc32)s1	5	-3	-18	77*	-2	-4	89*	3
O=[N+]([O-])c1ccc(S(=O)(=O)N(CCCN2CCOCC2)Cc2cccs2)cc1	-24	-1	-23	86*	1	2	32	43*
C/C(=N/NC(=O)CNC(=O)c1cccnc1)c1ccc([N+](=O)[O-])cc1	-11	9	7	90*	-3	2	52	44*
CCOCCCNc1nc2nc3ccc(C)cn3c(=O)c2cc1C(=O)NCC1CCCO1 (stereo not drawn)	-9	0	11	112*	18	2	44	78*
O=C1C(NS(=O)(=O)c2ccc(Cl)cc2)=C(N2CCCCC2)C(=O)c2ccccc21	-29	4	-38	111*	26	-1	41	41*
COC(=O)C1=C(C)N(Cc2ccccc2C(F)(F)F)C(=NCc2cccc(C(F)(F)F)c2)NC1CCc1ccccc1 (stereo not drawn)	nt	2	nt	nt	-19	nt	nt	nt
